High-throughput results: PubChem BioAssay, several laboratories
The list is not random: actives were taken first. Their share in the collection is about 2%.
HGIII-sPLA2 inh: Inhibits HGIII-sPLA2 liposome hydrolysis, primary screen. QFRET BODIPY PC-A2 liposome hydrolysis, fluorescence. inhibition, % at 12.2 µM. 370,000 compounds, 0.56% hits. AID 743126;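 active = inhibition above mean plus 3 SD of compounds lying within the high and low control bounds, cut at about 19% in these data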;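 note: 0% = median of test compound wells and 100% = no enzyme DMSO wells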
XiGFP reactiv: reactivates the inactive X chromosome in mouse fibroblasts. activation, % at 7.58 µM. XiGFP mouse fibroblasts, % GFP-positive cells imaging, 3 d; cells co-treated with 5-aza-dC sensitizer; scaled so ellipticine positive control = 100%. 360,000 compounds, 0.055% hits;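 active = mean normalized replicate activation at least 10% and every replicate at or above 10%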;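 note: 0% = median of on-plate neutral control wells and 100% = ellipticine 6 µM median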
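System: XiGFP fibroblasts, SV40-immortalized. Medium: DMEM plus 5-aza-dC sensitizer. Doses: single point. Timing: 3 d treatment, 15 min room-temperature fixation. Control set: ellipticine 6 µM.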
SR-BI DiI-HDL act: activators of SR-BI mediated HDL lipid uptake; CHO ldlA[mSR-BI] cells, DiI-HDL uptake fluorescence, 3 h; 100 = double the neutral-control signal; 320,000 compounds, 0.096% hits; activation, % at 12.5 µM;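 active = mean replicate activation of at least 60% and every replicate at or above 60%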;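 note: 0% = median plate neutral-control signal and 100% = twice that signal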
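Test system: SR-BI-overexpressing, LDLR-lacking CHO cells; Medium: Ham's F12 with 0.5% BSA, HEPES 25 mM, pH 7.4; Schedule: 3 h, 37 °C; Technique: bottom-read fluorescence, 550/595 nm.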
SR-BI HDL uptake: blocks mouse SR-BI lipid uptake from DiI-HDL; 320,000 compounds, 0.96% hits; inhibition, % at 12.5 µM; Q61009; ldlA[mSR-BI] CHO cells, DiI-HDL uptake fluorescence, 3 h;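 active = mean replicate inhibition of at least 70% and a set share of replicates each scoring 70 or more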;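 note: 0% = median of neutral control wells and 100% = median of positive control wells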
NSD2 HMT inh: NSD2 (human) methyltransferase inhibition; 310,000 compounds, 0.54% hits; NSD2 peptide methylation, AlphaScreen, 120 min; O96028; inhibition, % at 12.5 µM; in the data active = inhibition above about 50%
Target sequence (O96028 whole entry, looked up): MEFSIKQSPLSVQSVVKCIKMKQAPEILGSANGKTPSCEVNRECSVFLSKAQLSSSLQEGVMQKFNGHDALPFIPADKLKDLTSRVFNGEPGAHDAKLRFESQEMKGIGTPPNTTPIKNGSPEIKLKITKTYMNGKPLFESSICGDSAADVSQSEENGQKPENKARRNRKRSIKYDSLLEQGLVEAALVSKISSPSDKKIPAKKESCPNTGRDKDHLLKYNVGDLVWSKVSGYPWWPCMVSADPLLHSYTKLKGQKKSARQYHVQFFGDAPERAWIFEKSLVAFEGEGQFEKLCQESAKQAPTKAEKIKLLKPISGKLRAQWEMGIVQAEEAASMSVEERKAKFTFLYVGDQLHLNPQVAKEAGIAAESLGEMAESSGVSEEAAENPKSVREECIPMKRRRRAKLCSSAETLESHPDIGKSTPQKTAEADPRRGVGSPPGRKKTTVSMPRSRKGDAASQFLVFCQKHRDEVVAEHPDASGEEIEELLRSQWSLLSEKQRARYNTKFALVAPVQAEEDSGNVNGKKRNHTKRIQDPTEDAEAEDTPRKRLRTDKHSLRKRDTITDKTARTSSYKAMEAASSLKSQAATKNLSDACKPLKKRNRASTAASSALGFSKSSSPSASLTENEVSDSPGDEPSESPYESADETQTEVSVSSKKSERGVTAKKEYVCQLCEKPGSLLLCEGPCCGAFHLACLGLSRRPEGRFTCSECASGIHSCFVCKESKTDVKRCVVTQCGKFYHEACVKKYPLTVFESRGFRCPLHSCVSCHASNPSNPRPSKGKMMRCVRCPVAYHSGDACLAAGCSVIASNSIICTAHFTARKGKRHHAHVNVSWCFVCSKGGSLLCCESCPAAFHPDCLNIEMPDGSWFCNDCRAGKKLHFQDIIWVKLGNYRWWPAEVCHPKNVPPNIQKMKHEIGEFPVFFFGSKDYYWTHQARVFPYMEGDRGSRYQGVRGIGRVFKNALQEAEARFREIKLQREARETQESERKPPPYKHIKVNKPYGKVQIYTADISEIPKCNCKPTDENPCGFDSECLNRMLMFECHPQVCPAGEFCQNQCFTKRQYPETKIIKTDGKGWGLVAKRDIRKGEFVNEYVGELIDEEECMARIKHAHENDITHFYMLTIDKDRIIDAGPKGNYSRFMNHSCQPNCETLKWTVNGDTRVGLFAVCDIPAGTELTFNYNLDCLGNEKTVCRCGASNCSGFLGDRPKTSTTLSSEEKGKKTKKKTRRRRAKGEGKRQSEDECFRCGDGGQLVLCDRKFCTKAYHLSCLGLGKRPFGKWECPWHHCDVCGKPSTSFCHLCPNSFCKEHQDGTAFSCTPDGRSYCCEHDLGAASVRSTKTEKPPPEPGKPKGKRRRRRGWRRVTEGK
ARNT-TACC3 inh: disrupts binding between human ARNT and TACC3 | Q9Y6A5 | AlphaScreen His-ARNT PAS-B/GST-TACC3 binding, luminescence; TACC3 fragment carries E629A point mutation | inhibition, % at 9.99 µM | 390,000 compounds, 0.66% hits;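 active = mean inhibition of replicates at least 50% and at least half of replicates each reaching 50%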;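 note: 0% = complete ARNT plus TACC3 wells and 100% = ARNT alone without TACC3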
Numbers without * were called inactive; . = not tested or not shown.

SMILES	HGIII-sPLA2 inh	XiGFP reactiv	SR-BI DiI-HDL act	SR-BI HDL uptake	NSD2 HMT inh	ARNT-TACC3 inh
Cc1ccc(N=C2NC(=O)/C(=C/c3cn(C)c4ccccc34)S2)cc1C	-4.2	0.0	-81.1	81.1*	-4.6	-24.7
Cc1[nH]c2ccccc2c1/C=N/NC(=O)c1cccc([N+](=O)[O-])c1	0.9	0.0	-57.7	57.7	-1.1	.
Cc1noc(C)c1NC(=O)Nc1ccc2c(c1)C(=O)N([C@@H](C)CO)C[C@@H](C)[C@H](CN(C)Cc1ccc(C(F)(F)F)cc1)OCCCC[C@H](C)O2	.	-1.1	.	.	.	16.3
COc1ccc(OCC(O)CN2CCC(CN3C(=O)c4cccc5cccc(c45)C3=O)CC2)cc1 (centres undefined)	-13.7	0.0	-77.1	77.1*	4.8	-10.6
CCOC(=O)CSC1=C(C#N)C(c2sccc2C)C(C(C)=O)=C(C)N1 (centres undefined)	4.1	.	-20.1	20.1	-2.3	-2.9
Cc1ccccc1NC(=O)CCc1c(C)nn(-c2ccc(N3CCCCC3)nn2)c1C	-0.8	0.0	-81.8	81.8*	3.0	.
COCc1cc(=O)[nH]c(Nc2nc3ccc(C)cc3o2)n1	-5.1	.	-18.2	18.2	4.0	56.4*
Oc1ccccc1/C=N/NC(=S)NC1CC2CC1C1C=CCC21 (centres undefined)	18.6	0.4	-85.0	85.0*	2.6	14.8
Cc1csc(NC(=O)c2cnccn2)n1	5.2	.	14.3	-14.3	-2.0	38.2
COc1ccc(C(=O)Nc2nc3ccccc3[nH]2)cc1	12.5	0.0	14.7	-14.7	1.5	2.3
CCN1CCN(C(c2ccc(C(F)(F)F)cc2)c2ccc3cccnc3c2O)CC1 (centres undefined)	8.2	0.1	-26.6	26.6	8.0	79.7*
Cc1cc(=O)[nH]c(NN=C2C3CC4CC(C3)CC2C4)n1	-0.8	0.3	-40.2	40.2	-11.3	12.5
OC[C@@H]1CN(Cc2ccc(-c3ccccc3)cc2)C[C@H](n2cnc3c(Nc4ccccc4)ncnc32)O1	-26.8	0.2	.	.	-4.2	.
COc1ccccc1CN1C(=O)CNC1=S	.	.	4.9	-4.9	2.0	5.1
O=C(COc1ccccc1)Nc1nnc(-c2ccco2)o1	-0.6	0.0	30.8	-30.8	-1.2	74.1*
COc1cccc(C2C=C(c3cccs3)Nc3ncnn32)c1OC (centres undefined)	.	.	33.0	-33.0	.	28.2*
COc1ccc2nc(Nc3ccccc3)sc2c1	-18.3	0.1	-17.0	17.0	.	2.8
COc1ccc(C(=O)OCc2cc(=O)oc3c(C)c(C)ccc23)cc1S(=O)(=O)N1CCOCC1	13.5	-0.2	.	.	3.6	.
CCn1c(SCC(=O)N2CCCC2=O)nnc1-c1cccs1	0.6	0.0	96.4*	-96.4	-0.4	.
C#CCOCCOCCOCCNc1nc(N2CCN(C(=O)C(Cc3cc4ccccc4[nH]3)n3cc(C(N)C(C)CC)nn3)CC2)nc(N2CCN(C(=O)C(Cc3cc4ccccc4[nH]3)n3cc(C(N)C(C)CC)nn3)CC2)n1 (centres undefined)	.	.	67.2*	-67.2	.	-7.1
Cc1cc(=S)nc(-c2ccccn2)[nH]1	2.2	-0.1	31.4	-31.4	-0.3	59.1*
CC(=O)NC(c1ccc(N(C)C)cc1)c1cc(Cl)c2cccnc2c1O (centres undefined)	13.2	0.1	.	.	2.9	.
COCCN(C(=O)Nc1ccc(OC)cc1OC)C1CCN(C(C)=O)CC1	6.0	.	.	79.6*	-2.0	-16.0
Cn1c(/C=C(\C#N)C(N)=S)ccc1-c1ccc(Br)cc1	7.9	0.1	-73.6	73.6*	19.2	-4.4
CCC(CN(C)C)Oc1cc(NCc2ccccc2)c2ncn(C(C)C)c2c1 (centres undefined)	.	.	17.6	-17.6	.	51.3*
SMILES	HGIII-sPLA2 inh	XiGFP reactiv	SR-BI DiI-HDL act	SR-BI HDL uptake	NSD2 HMT inh	ARNT-TACC3 inh
CCOCCCNC(=O)c1cc2cc3cc(OC)ccc3nc2o1	-3.4	0.0	-11.9	11.9	-2.5	3.3
CCN1CCc2c(sc(NC(=O)Nc3ccc(Cl)c(Cl)c3)c2C(N)=O)C1	-89.5	104.6*	-4.7	4.7	-7.0	-17.6
C#CCNC(=O)c1ccc(OCc2ccccc2)cc1Cl	10.1	0.6	-22.0	22.0	0.9	-1.5
Cc1ccc(-n2c3nc(=O)[nH]c(=O)c-3cc3cc([N+](=O)[O-])ccc32)cc1	28.1*	-0.1	-2.0	2.0	26.3	.
Cc1cc(C)n(-c2nnc(C)c(=O)[nH]2)n1	2.4	.	21.5	-21.5	-3.9	60.0*
Cc1ccc(S(=O)(=O)NC(=O)COc2ccccc2C)c(C)c1	-9.2	0.1	58.0	-58.0	-3.4	1.0
CCC(=O)Nc1nnc(-c2ccco2)o1	4.0	0.2	29.0	-29.0	.	7.7
CC1CCN(c2nnc(-c3ccccc3)c3ccccc23)CC1	-5.8	0.0	-83.7	83.7*	13.4	8.5
O=C(Nc1nc(-c2ccccc2)cs1)C1COc2ccccc2O1 (centres undefined)	-10.3	.	-0.3	0.3	2.7	.
COc1ccc(O)c(/C=N/Nc2nc(C)cc(-c3ccccc3)n2)c1	5.2	0.0	-87.6	87.6*	-0.8	8.5
CN(C)Cc1csc(NC(=O)Nc2cccc(C(F)(F)F)c2)n1	5.4	-0.1	.	.	1.8	.
CCN(CC)CCCNC(=O)c1cc2nc3c(c(C(F)(F)F)n2n1)CCc1ccccc1-3	-2.5	-0.1	-14.6	14.6	13.3	.
CCc1c(C#N)c(SCCC(=O)Nc2ccc(C)cc2)nc2c1C(=O)CC(C)(C)C2	1.2	.	-73.2	73.2*	-1.6	-7.1
O=C(O)/C=C/C(=O)Nc1ccc(O)cc1	-9.5	0.0	.	.	-3.0	54.2*
Cc1ccc(C(=O)N2CCCC(CCC(=O)NCc3ccc(F)c(F)c3)C2)cn1 (centres undefined)	12.5	0.0	14.2	-14.2	-4.8	.
Cc1[nH]c2ccccc2c1/C=N/Nc1ccc([N+](=O)[O-])cc1	-16.0	74.9*	-128.1	128.1*	5.4	1.8
